Compound activity deposited in PubChem BioAssay by several laboratories.
Yeast growth inh = yeast BB579 growth reduction in restrictive medium; S. cerevisiae BB579 growth, OD615, 48 h; inhibition, % at 10 µM; 140,000 compounds, 0.51% hits;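 active = inhibition above a set limit, 3 SD over the mean compound inhibition, cut at about 44% in these data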
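System: Saccharomyces cerevisiae DeaD strain BB579, replicative lifespan model yeast | Buffer or medium: Restrictive glucose-based CSMM-D medium | Times: 4 h preincubation and 48 h exposure at 30 °C | Detection: OD615 turbidity measurement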
Yeast lifespan up = yeast lifespan extension; inhibition of the nicotinamide effect, % at 10 µM; 130,000 compounds, 0.68% hits; S. cerevisiae growth with nicotinamide, OD615; deaD strain in restrictive glucose medium;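 active = inhibition above a set limit, placed 3 SD over the median of all compounds, cut at about 26% in these data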
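System: DeaD-strain S. cerevisiae / Buffer or medium: CSMM-D, restrictive glucose (dextrose) synthetic minimal medium / Probe or stimulus: nicotinamide, 1.5 mM, co-present with compound / Compound: one concentration, 10 µM, DMSO 0.25% / Incubation: 48 h compound exposure at 30 °C, humidified / Technique: optical density (absorbance) at 615 nm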
b-catenin transl = modulators of beta-catenin nuclear translocation. AID 1665. HeLa beta-catenin nuclear translocation, immunofluorescence imaging. nuclear translocation activity, % at 5 µM. 190,000 compounds, 0.3% hits;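 active = nuclear translocation activity above 50% at 5 µM, with a well cell count of 50 or more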;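 note: per-cell ratio of nuclear to cytoplasmic median beta-catenin stain intensity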
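Technique: fluorescence imaging of beta-catenin antibody stain plus DAPI / Material: human HeLa cell line / Incubation: compound treatment 24 h, 37°C, 5% CO2 / Read-out basis: % activation of per-cell nuclear versus cytoplasmic median beta-catenin signal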
MT stabilize HCS = microtubule stabilizers in HeLa cells. HeLa tubulin immunostaining HCS, 24 h; share of cells brighter than vehicle mean+2SD. % tubulin-high responders, % at 10 µM. 200,000 compounds, 0.83% hits. AID 2205;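 active = plate Z-score above 3 for both tubulin-high and condensed-nucleus cell shares, with cell loss under 80%, at 10 µM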;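 note: anti alpha tubulin signal scored within the nucleus-defined area of each cell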
RAM network inh = blocks the yeast RAM network | S. cerevisiae dse1pr::URA3 reporter, 5-FOA growth OD615, 2 d; analog-sensitive cbk1-as2 kinase mutant strain | inhibition, % at 50 µM | 190,000 compounds, 1.8% hits | AID 868;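 active = inhibition above a set limit, 3 SD over mean compound inhibition, cut at about 8.4% in these data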;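 note: inhibition rescues growth on 5-FOA so higher OD means more RAM inhibition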
HMGR II inh = inhibitors of class II HMG-CoA reductase from Enterococcus faecalis. 190,000 compounds, 0.41% hits. inhibition, % at 10 µM. purified E. faecalis HMGR, NADPH absorbance 340 nm kinetic;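 active = inhibition above a set limit, the median over all tested compounds plus 3 SD, cut at about 9.5% in these data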;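 note: enzyme runs in reverse so mevalonate oxidation gives rising NADPH absorbance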
Each line names hits and unclear results; the compound was inactive in the other large screens. The list is not random: actives were taken first. Their share in the collection is about 3.5%.

O=C(Nc1ccc(F)cc1)Nc1nnc(-c2ccco2)s1	none (no result: Yeast growth inh, Yeast lifespan up)
CSc1nc(-c2ccccc2)nn1S(=O)(=O)c1ccccc1	none (no result: Yeast lifespan up)
CCN(CC)S(=O)(=O)c1cc(NS(=O)(=O)c2cccc(Cl)c2Cl)ccc1C	RAM network inh 10
CCc1ccc(/C(C)=N\Nc2ccc([N+](=O)[O-])cc2)cc1	none
CCOc1ccc(N2C(=O)Nc3ccccc3C2(O)C(=O)N2CCN(c3ccccn3)CC2)cc1 (stereo not drawn)	none (no result: Yeast growth inh, Yeast lifespan up)
CCOc1cc(/C=N/Nc2ccccc2Cl)ccc1OCC(=O)O	Yeast growth inh 96 (no result: b-catenin transl)
CCN(CC)C(=O)c1cc([N+](=O)[O-])cc2c1-c1ccc([N+](=O)[O-])cc1C2=C(C#N)C#N	none (no result: Yeast growth inh, Yeast lifespan up, MT stabilize HCS, RAM network inh, HMGR II inh)
O=C(NCc1cccc(C(F)(F)F)c1)c1cccc(S(=O)(=O)NCc2ccccc2)c1	none
CCN(CCCNC(=O)C1CCC(=O)N1Cc1ccc(F)cc1)c1cccc(C)c1 (stereo not drawn)	none
COc1ccc(-n2nnnc2-c2cccc(OC)c2)cc1	MT stabilize HCS 18
Cc1ccc(S(=O)(=O)N(CC(=O)N/N=C/c2ccccc2C(=O)O)c2cc(Cl)cc(Cl)c2)cc1	none (no result: Yeast growth inh, Yeast lifespan up)
O=c1cc(Nc2ccc3c(c2)OCCO3)[nH]c(=O)n1C1CCCCC1	MT stabilize HCS 49 (no result: Yeast lifespan up)
O=C(Oc1ccc(NC(=O)c2cc3c(cc2Br)OCO3)cc1)c1ccccc1	none (no result: Yeast growth inh, Yeast lifespan up, MT stabilize HCS, RAM network inh, HMGR II inh)
CCN(c1ccccc1)S(=O)(=O)c1ccc(F)cc1	none
COc1cc(OC)c(C2=NOC(C(=O)NCc3cccs3)C2)cc1Cl (stereo not drawn)	MT stabilize HCS 19 (no result: Yeast growth inh, Yeast lifespan up)
Cc1cccnc1Nc1nc(-c2ccc(O)cc2O)cs1	none
Cn1c(=O)[nH]c(=O)c2c1nc(CN1CCN(c3cccc(Cl)c3)CC1)n2Cc1ccccc1Cl	MT stabilize HCS 14
Cn1c(=O)c2cn3ncccc3c2n(C)c1=O	none (no result: b-catenin transl)
Cc1ccc(-c2nc(NCc3ccco3)c3ccccc3n2)cc1	none (no result: b-catenin transl)
CCc1cc2cc3c(cc2nc1SCC(=O)Nc1cc(OC)c(OC)cc1C(=O)O)OCO3	RAM network inh 9.5 (no result: Yeast growth inh, Yeast lifespan up)
CC(OC(=O)Cc1ccc(Cl)cc1)C(=O)NCCC1=CCCCC1 (stereo not drawn)	RAM network inh 9.0
Cc1ccc(NC(=O)Cn2cc(C(F)(F)F)cc(Cl)c2=O)cc1Cl	none (no result: Yeast growth inh, Yeast lifespan up)
CCCc1nn(-c2cc(Cl)ccc2OC)c2c1C(=O)CC(C)(C)C2	MT stabilize HCS 12 (no result: b-catenin transl)
CCOC(=O)c1cnc(SC2CC(=O)N(c3cccc(OC)c3)C2=O)nc1N (stereo not drawn)	RAM network inh 10
COc1ccc(OCC(O)Cn2c(=N)n(Cc3ccccc3)c3ccccc32)cc1 (stereo not drawn)	none
CC(C1CCN(Cc2cn(C)nc2-c2cccc(Cl)c2)CC1)N1CCOCC1 (stereo not drawn)	none (no result: Yeast growth inh, Yeast lifespan up)
Cc1ccccc1NC(=O)/C(C#N)=C/c1ccsc1	none
Cc1ccc(C)c(NC(=O)c2cccc(Oc3ccc([N+](=O)[O-])cc3Cl)c2)c1	b-catenin transl 62
Cc1ccn(C(=O)c2ccc(NC(=O)C3CC3)cc2)n1	none (no result: Yeast growth inh, Yeast lifespan up)
c1ccc(-c2nc(NCc3ccco3)c3oc4ccccc4c3n2)cc1	RAM network inh 11
CC1=CS(=O)(=O)CC1Sc1nc2ccccc2[nH]1 (stereo not drawn)	Yeast lifespan up 68.2
Cc1ccc2nc(-c3ccc(NS(C)(=O)=O)cc3)cc(-c3ccccc3)c2c1	Yeast growth inh 90.4
O=C1CC(NC(=O)C(F)(F)F)=NN1c1ccccc1	none (no result: Yeast growth inh, Yeast lifespan up)
O=C(N/N=C/c1ccc(F)cc1)c1sccc1OCc1ccc(F)cc1	b-catenin transl 87, MT stabilize HCS 34
CC(C)(Oc1ccc(Cl)cc1)C(=O)NC1=NN(c2ccccc2)C(=O)C1	Yeast growth inh 96.2
CS(=O)(=O)N(Cc1ccc(Cl)cc1)c1ccc(C(=O)NCCC2=CCCCC2)cc1	RAM network inh 9.8
CCCC(=O)Nc1nc(C)c(-c2csc(Nc3cc(OC)ccc3OC)n2)s1	none
COc1ccc(NC(=O)CCSCCc2ccccn2)cc1OC	none (no result: Yeast growth inh, Yeast lifespan up)
Cc1c(C(=O)N2CCOCC2)[nH]c2c1C(=O)CC(c1ccccc1Cl)C2 (stereo not drawn)	MT stabilize HCS 41 (no result: b-catenin transl)
COc1cc(S(=O)(=O)Nc2ccc3cn[nH]c3c2)ccc1Cl	HMGR II inh 12 (no result: Yeast growth inh, Yeast lifespan up)
COc1ccc(C)cc1NC(=O)c1nn(C)cc1Br	none (no result: Yeast growth inh, Yeast lifespan up, MT stabilize HCS, RAM network inh, HMGR II inh)
